Test results published in PubChem BioAssay AID602227 (Southern Research Specialized Biocontainment Screening …, 2012).
Activity calls are given as the source filed them.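 How the source made its calls: active means viability below 80% at one or more tested concentrations, flagged as toxic; inconclusive means replicate runs disagree on whether the viability criterion is met; inactive means viability at or above 80% at every dose.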

What was measured:
[1] = test system: Vero E6 viability, CellTiter-Glo luminescence, 72 h; test: viability loss in Vero E6 cells – cell-based, set 2, cytotoxicity control for PfM17LAP inhibitor project, dose response (AID 602227)
Summary of the method: (§1)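 Test system – Vero E6 cells · Input – 3000 cells per well · Buffer or medium – E-MEM plus 10% FBS · Doses – compound dose-response, 10 concentrations in 2-fold serial dilution · Incubation – 72 h compound exposure at 37 °C, 5% CO2 · Signal – CellTiter-Glo luminescence · Evaluation – % viability vs DMSO, fitted CC50 · Control set – DMSO vehicle-treated cells as reference for full viability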

[2] = as above; conditions: Vero E6 viability, CellTiter-Glo luminescence, 72 h; at 50 µM (top of the series)
Summary of the method: as §1

Row | SMILES | CC50 [1] | viability [2]
1 | CCCCOc1ccc(CCC(=O)NO)cc1 | 29.1 µM | 
2 | CCCCOc1ccc(CC(=O)N(C)O)cc1 | 27.2 µM | 
3 | CCCCOc1ccc(CNc2c(N(C)O)c(=O)c2=O)cc1 |  | 90% (inactive)
4 | CC(C)(C(=O)NO)c1ccccc1 |  | 102% (inactive)
5 | CCOc1ccc(CC(=O)NO)cc1 |  | 98.9% (inactive)
6 | CCC(C)Oc1ccc(CC(=O)OC)cc1 (configuration not stated) |  | 102% (inactive)
7 | Cc1ccc(CC(=O)NO)cc1 |  | 102% (inactive)
8 | CCCCOc1ccc(CNc2c(N(O)Cc3ccccc3)c(=O)c2=O)cc1 |  | 92.8% (inactive)
9 | CCCCCCCCCC(=O)NO | 25.2 µM | 
10 | CCCCc1ccc(CC(=O)NO)cc1 | 34.7 µM | 
11 | CCCOc1ccc(CC(=O)OC)cc1 |  | 94.9% (inactive)
12 | COc1ccc(CC(=O)NO)cc1 |  | 95.7% (inactive)
13 | COC(=O)Cc1ccc(OCC(C)C)cc1 |  | 101% (inactive)
14 | CCCCOc1ccc(CC(=O)O)cc1 |  | 88.7% (inactive)
15 | CN(O)C(=O)Cc1ccc(OCc2ccccc2)cc1 | 24.8 µM | 
16 | O=C(Cc1ccc(Oc2ccccc2)cc1)NO | 32.4 µM | 
17 | COC(=O)Cc1ccc(OCCN(C)C)cc1 |  | 94.5% (inactive)
